In brackets after ≈: the same amount, converted by molar mass. Activity calls are given as the source filed them. The calls are words filed in the database; no cut-off is given here.
Experiments:
Mus musculus = assay: Antiinflammatory activity in mouse assessed as inhibition of carrageenan-induced increase in paw volume at 200 mg/kg administered 1 hr prior to carrageenan challenge measured after 3 hrs relative to control; type: functional
Summary of the method: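 Mice were fasted 2 h and placed in groups of five. Controls received saline i.p. Phenylbutazone was given at 100 mg/kg i.p., curcumin at 200 mg/kg i.p., and derivatives at 200 mg/kg. After 1 h, 0.1 mL of 1% carrageenan in saline was injected subplantar into the right hind paw. Paw volume was followed by plethysmometer for 3 h, and % inhibition was calculated as (Vc − Vt)/Vc × 100.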

HCT-116 = assay: Cytotoxicity against human HCT116 cells after 24 hrs by MTT assay; type: functional, cell-based
Summary of the method: (§1)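 The MTT assay seeded 5 × 10⁴ cells per well and grew them 24 h in RPMI 1640 with compound at 2.5–200 µM. Medium without cells was the blank and adriamycin the positive control. MTT was added for 4 h at 37 °C, formazan was solubilised, and absorbance was read at 570 nm. IC50 is the concentration that cuts viability 50% against untreated cells.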

QG-56 = assay: Cytotoxicity against human QG56 cells after 24 hrs by MTT assay; type: functional, cell-based; summary of the method: as §1
HeLa = assay: Cytotoxicity against human HeLa cells after 24 hrs by MTT assay; type: functional, cell-based; summary of the method: as §1
HepG2 = assay: Cytotoxicity against human HepG2 cells after 24 hrs by MTT assay; type: functional, cell-based; summary of the method: as §1
Trichoderma viride [1] = assay: Antifungal activity against Trichoderma viride MTCC 1107 after 48 hrs; type: functional; conditions: MTCC 1107, 48 h
Trichoderma viride [2] = assay: Antifungal activity against Trichoderma viride MTCC 1107 assessed as zone of inhibition at 20 uM after 48 hrs by disc diffusion method; type: functional; conditions: MTCC 1107, 48 h, read-out: IZ
Summary of the method: (§2)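 Spores from 4-day potato dextrose agar cultures, suspended in sterile water at 1.5 × 10⁵ CFU/mL. 0.2 mL was spread on potato dextrose agar. 5 mm filter-paper discs soaked with test compound were laid on the lawn. Incubation was 48 h at 28 °C, then the inhibition zone was measured in mm. Fluconazole was the positive control and acetone the negative control.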

Trichoderma viride [3] = assay: Antifungal activity against Trichoderma viride MTCC 1107 assessed as zone of inhibition at 40 uM after 48 hrs by disc diffusion method; type: functional; conditions: MTCC 1107, 48 h, read-out: IZ; summary of the method: as §2
Trichoderma viride [4] = assay: Antifungal activity against Trichoderma viride MTCC 1107 assessed as zone of inhibition at 80 uM after 48 hrs by disc diffusion method; type: functional; conditions: MTCC 1107, 48 h, read-out: IZ; summary of the method: as §2
Curvularia lunata [5] = assay: Antifungal activity against Curvularia lunata MTCC 581 after 48 hrs; type: functional; conditions: MTCC 581, 48 h
Curvularia lunata [6] = assay: Antifungal activity against Curvularia lunata MTCC 581 assessed as zone of inhibition at 20 uM after 48 hrs by disc diffusion method; type: functional; conditions: MTCC 581, 48 h, read-out: IZ; summary of the method: as §2
Curvularia lunata [7] = assay: Antifungal activity against Curvularia lunata MTCC 581 assessed as zone of inhibition at 40 uM after 48 hrs by disc diffusion method; type: functional; conditions: MTCC 581, 48 h, read-out: IZ; summary of the method: as §2
Aspergillus flavus [8] = assay: Antifungal activity against Aspergillus flavus MTCC 1021 after 48 hrs; type: functional; conditions: MTCC 1021, 48 h
Curvularia lunata [9] = assay: Antifungal activity against Curvularia lunata MTCC 581 assessed as zone of inhibition at 80 uM after 48 hrs by disc diffusion method; type: functional; conditions: MTCC 581, 48 h, read-out: IZ; summary of the method: as §2
Aspergillus flavus [10] = assay: Antifungal activity against Aspergillus flavus MTCC 1021 assessed as zone of inhibition at 20 uM after 48 hrs by disc diffusion method; type: functional; conditions: MTCC 1021, 48 h, read-out: IZ; summary of the method: as §2
Aspergillus flavus [11] = assay: Antifungal activity against Aspergillus flavus MTCC 1021 assessed as zone of inhibition at 40 uM after 48 hrs by disc diffusion method; type: functional; conditions: MTCC 1021, 48 h, read-out: IZ; summary of the method: as §2
Aspergillus flavus [12] = assay: Antifungal activity against Aspergillus flavus MTCC 1021 assessed as zone of inhibition at 80 uM after 48 hrs by disc diffusion method; type: functional; conditions: MTCC 1021, 48 h, read-out: IZ; summary of the method: as §2
Aspergillus niger [13] = assay: Antifungal activity against Aspergillus niger MTCC 1108 after 48 hrs; type: functional; conditions: MTCC 1108, 48 h
Aspergillus niger [14] = assay: Antifungal activity against Aspergillus niger MTCC 1108 assessed as zone of inhibition at 20 uM after 48 hrs by disc diffusion method; type: functional; summary of the method: as §2
Aspergillus niger [15] = assay: Antifungal activity against Aspergillus niger MTCC 1108 assessed as zone of inhibition at 40 uM after 48 hrs by disc diffusion method; type: functional; conditions: MTCC 1108, 48 h, read-out: IZ; summary of the method: as §2
Aspergillus niger [16] = assay: Antifungal activity against Aspergillus niger MTCC 1108 assessed as zone of inhibition at 80 uM after 48 hrs by disc diffusion method; type: functional; conditions: MTCC 1108, 48 h, read-out: IZ; summary of the method: as §2
Escherichia coli [17] = assay: Antimicrobial activity against Escherichia coli ATCC 35218 after 24 hrs by broth micro serial dilution method; type: functional; conditions: ATCC 35218, 24 h
Summary of the method: (§3)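 This was broth microdilution in autoclaved Mueller-Hinton broth. 150 µL of compound per well was serially diluted […], and 50 µL of test organism was added. Plates were incubated 24 h at 37 °C and optical density was read.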

Escherichia coli [18] = assay: Antimicrobial activity against Escherichia coli ATCC 35218 assessed as diameter of inhibition zone at 80 uM after 24 hrs by Kirby -Baur disc diffusion method; type: functional
Summary of the method: (§4)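 Kirby-Bauer disc diffusion was used. Acetone stocks (160 µM) were serially doubled down to 80, 40 and 20 µM. 4 µL of each went onto 5 mm sterile paper discs, which were dried 30 min at 50 °C. Inoculum was 1.5 × 10⁸ CFU/mL diluted to 3 × 10² CFU/mL, and 50 µL was spread on Mueller-Hinton agar. After 24 h at 37 °C the inhibition-zone diameter was measured. Ciprofloxacin served as positive control.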

Pseudomonas aeruginosa [19] = assay: Antimicrobial activity against Pseudomonas aeruginosa ATCC 15499 after 24 hrs by broth micro serial dilution method; type: functional; conditions: ATCC 15499, 24 h; summary of the method: as §3
Pseudomonas aeruginosa [20] = assay: Antimicrobial activity against Pseudomonas aeruginosa ATCC 15499 assessed as diameter of inhibition zone at 80 uM after 24 hrs by Kirby -Baur disc diffusion method; type: functional; summary of the method: as §4
Salmonella typhi [21] = assay: Antimicrobial activity against Salmonella typhi ATCC 23564 after 24 hrs by broth micro serial dilution method; type: functional; conditions: Salmonella enterica subsp. enterica serovar Typhi
Salmonella typhi [22] = assay: Antimicrobial activity against Salmonella typhi ATCC 23564 assessed as diameter of inhibition zone at 80 uM after 24 hrs by Kirby -Baur disc diffusion method; type: functional; conditions: Salmonella enterica subsp. enterica serovar Typhi
Bacillus cereus [23] = assay: Antimicrobial activity against Bacillus cereus MTCC 7350 after 24 hrs by broth micro serial dilution method; type: functional; conditions: MTCC 7350, 24 h; summary of the method: as §3
Bacillus cereus [24] = assay: Antimicrobial activity against Bacillus cereus MTCC 7350 assessed as diameter of inhibition zone at 20 uM after 24 hrs by Kirby -Baur disc diffusion method; type: functional; summary of the method: as §4
Bacillus cereus [25] = assay: Antimicrobial activity against Bacillus cereus MTCC 7350 assessed as diameter of inhibition zone at 40 uM after 24 hrs by Kirby -Baur disc diffusion method; type: functional; summary of the method: as §4
Bacillus cereus [26] = assay: Antimicrobial activity against Bacillus cereus MTCC 7350 assessed as diameter of inhibition zone at 80 uM after 24 hrs by Kirby -Baur disc diffusion method; type: functional; conditions: MTCC 7350, 24 h, read-out: DIZ; summary of the method: as §4
Staphylococcus aureus [27] = assay: Antimicrobial activity against Staphylococcus aureus ATCC 11632 after 24 hrs by broth micro serial dilution method; type: functional; conditions: ATCC 11632, 24 h; summary of the method: as §3
Staphylococcus aureus [28] = assay: Antimicrobial activity against Staphylococcus aureus ATCC 11632 assessed as diameter of inhibition zone at 20 uM after 24 hrs by Kirby -Baur disc diffusion method; type: functional; summary of the method: as §4
Staphylococcus aureus [29] = assay: Antimicrobial activity against Staphylococcus aureus ATCC 11632 assessed as diameter of inhibition zone at 40 uM after 24 hrs by Kirby -Baur disc diffusion method; type: functional; conditions: ATCC 11632, 24 h, read-out: DIZ; summary of the method: as §4
Staphylococcus aureus [30] = assay: Antimicrobial activity against Staphylococcus aureus ATCC 11632 assessed as diameter of inhibition zone at 80 uM after 24 hrs by Kirby -Baur disc diffusion method; type: functional; conditions: ATCC 11632, 24 h, read-out: DIZ; summary of the method: as §4

With `COc1ccc(NS(=O)(=O)c2ccc(/N=N/C(C(=O)/C=C/c3ccc(O)c(OC)c3)=C(O)\C=C\c3ccc(O)c(OC)c3)cc2)nn1` the inhibition in vivo at 200 mg/kg (Mus musculus) was 29%, the IC50 (HCT-116) was “Not Active” and the IC50 (QG-56) was > 100 µM. For the same molecule, the IC50 (HeLa) was 100 µM, the IC50 (HepG2) was > 100 µM and the MIC (Trichoderma viride [1]) was 20 µM (≈ 13.2 µg/mL). It also gave a zone of inhibition at 20 µM (Trichoderma viride [2]) of 12 mm, a zone of inhibition at 40 µM (Trichoderma viride [3]) of 16 mm and a zone of inhibition at 80 µM (Trichoderma viride [4]) of 19 mm. The MIC (Curvularia lunata [5]) was 20 µM (≈ 13.2 µg/mL), the zone of inhibition at 20 µM (Curvularia lunata [6]) was 12 mm and the zone of inhibition at 40 µM (Curvularia lunata [7]) was 16 mm. The MIC (Aspergillus flavus [8]) was 40 µM (≈ 26.4 µg/mL), the zone of inhibition at 80 µM (Curvularia lunata [9]) was 19 mm and the zone of inhibition at 20 µM (Aspergillus flavus [10]) was 11 mm. For the same molecule, the zone of inhibition at 40 µM (Aspergillus flavus [11]) was 12 mm, the zone of inhibition at 80 µM (Aspergillus flavus [12]) was 15 mm and the MIC (Aspergillus niger [13]) was > 80 µM. The “inhibition zone (IZ)” value (Aspergillus niger [14]) was “inactive”, the zone of inhibition at 40 µM (Aspergillus niger [15]) was 9 mm and the zone of inhibition at 80 µM (Aspergillus niger [16]) was 12 mm. The MIC (Escherichia coli [17]) was > 80 µM, the “diameter of the inhibition zone (DIZ)” value (Escherichia coli [18]) was “inactive” and the MIC (Pseudomonas aeruginosa [19]) was > 80 µM. The “diameter of the inhibition zone (DIZ)” value (Pseudomonas aeruginosa [20]) was “inactive”, the MIC (Salmonella typhi [21]) was “inactive” and the “diameter of the inhibition zone (DIZ)” value (Salmonella typhi [22]) was “inactive”. The MIC (Bacillus cereus [23]) was > 80 µM, the “diameter of the inhibition zone (DIZ)” value (Bacillus cereus [24]) was “inactive” and the “diameter of the inhibition zone (DIZ)” value (Bacillus cereus [25]) was “inactive”. The zone of inhibition at 80 µM (Bacillus cereus [26]) was 9 mm, the MIC (Staphylococcus aureus [27]) was > 80 µM and the “diameter of the inhibition zone (DIZ)” value (Staphylococcus aureus [28]) was “inactive”. It also gave a zone of inhibition at 40 µM (Staphylococcus aureus [29]) of 9 mm and a zone of inhibition at 80 µM (Staphylococcus aureus [30]) of 11 mm.

— ChEMBL document CHEMBL2384906, “Biological activity, design, synthesis and structure activity relationship of some novel derivatives of curcumin containing sulfonamides” (Eur J Med Chem, 2013)
